Measured values from ChEMBL document CHEMBL4422635, “Structure-Based Discovery of a Subtype-Selective Inhibitor Targeting a Transient Receptor Potential Vanilloid Channel” (J Med Chem, 2019).
Substitutions are numbered along the chain they refer to. The source made the active and inactive calls. The rule behind the calls is not given here.

Key:
[1] = test system: T1, Transient receptor potential cation channel subfamily V member 2 (Mus musculus), Q9WTR1 [F467S]; assay: Antagonist activity at mouse TRPV2 F467S mutant expressed in HEK293T cells assessed as inhibition of 2-APB evoked currents at -60 mV holding potential by whole-cell patch clamp assay; type: cell-based
T1 sequence (whole entry): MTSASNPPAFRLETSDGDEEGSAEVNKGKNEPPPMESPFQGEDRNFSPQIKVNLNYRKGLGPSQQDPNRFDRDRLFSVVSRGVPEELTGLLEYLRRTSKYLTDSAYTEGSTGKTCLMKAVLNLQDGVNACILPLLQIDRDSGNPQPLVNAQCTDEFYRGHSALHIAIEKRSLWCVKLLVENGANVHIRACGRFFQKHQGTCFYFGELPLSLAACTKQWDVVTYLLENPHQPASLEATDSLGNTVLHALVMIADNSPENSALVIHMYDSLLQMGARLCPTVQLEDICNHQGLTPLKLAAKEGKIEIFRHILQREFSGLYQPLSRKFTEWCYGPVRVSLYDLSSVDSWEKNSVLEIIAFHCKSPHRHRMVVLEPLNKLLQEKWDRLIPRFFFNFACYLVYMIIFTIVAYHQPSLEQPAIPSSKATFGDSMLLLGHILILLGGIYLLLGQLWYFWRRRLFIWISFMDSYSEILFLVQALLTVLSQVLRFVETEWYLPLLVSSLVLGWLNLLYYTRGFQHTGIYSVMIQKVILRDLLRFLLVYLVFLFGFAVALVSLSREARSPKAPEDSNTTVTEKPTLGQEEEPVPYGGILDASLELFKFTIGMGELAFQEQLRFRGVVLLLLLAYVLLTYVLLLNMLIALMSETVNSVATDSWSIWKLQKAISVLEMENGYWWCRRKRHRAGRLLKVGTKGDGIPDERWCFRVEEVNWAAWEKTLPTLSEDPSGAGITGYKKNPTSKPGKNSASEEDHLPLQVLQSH
Method in brief: (§1)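 Whole-cell voltage clamp of transiently transfected HEK293T cells co-expressing GFP, recorded 36-96 h post-transfection. Hold -60 mV; pipettes 3-7 MΩ. Bath 165 mM NaCl, 10 mM HEPES pH 7.3; pipette 140 mM KCl, 10 mM HEPES pH 7.3. Room temperature (~25 °C). IC50 from Hill fits of I/I0, the current ratio after vs before inhibitor; mean ± SEM.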

Mus musculus = species: Mus musculus; assay: Antagonist activity at mouse LPA-induced TRPV2/LPAR1 expressed in HEK293T cells assessed as inhibition of 2-APB evoked currents at 1 uM after 3 mins in presence of AM966 by whole-cell patch clamp assay; type: cell-based; method in brief: as §1
PC-3M [2] = assay: Antimetastatic activity in human PC3M cells transfected with TRPV2 siRNA at 5 to 20 uM after 24 hrs by transwell migration assay; type: functional, cell-based
[3] = target: Transient receptor potential cation channel subfamily V member 1 (Mus musculus) (UniProt Q704Y3); assay: Antagonist activity at mouse TRPV1 expressed in HEK293T cells assessed as inhibition of 2-APB evoked currents at 3 to 10 uM -60 mV holding potential by whole-cell patch clamp assay; type: cell-based; method in brief: as §1
[4] = test system: Transient receptor potential cation channel subfamily V member 1 (Mus musculus), Q704Y3 [S513F]; assay: Antagonist activity at mouse TRPV1 S513F mutant expressed in HEK293T cells assessed as inhibition of 2-APB evoked currents at 0.3 to 10 uM at -60 mV holding potential by whole-cell patch clamp assay; type: cell-based; method in brief: as §1
Homo sapiens [5] = species: Homo sapiens; assay: Inhibition of LPA-induced TRPV2/LPAR1 mediated cell migration in human PC3M cells at 20 uM after 24 hrs by transwell migration assay; type: cell-based
[6] = test system: T2, Transient receptor potential cation channel subfamily V member 2 (Mus musculus), Q9WTR1 [Q525A]; assay: Antagonist activity at mouse TRPV2 Q525A mutant expressed in HEK293T cells assessed as inhibition of 2-APB evoked currents at -60 mV holding potential by whole-cell patch clamp assay; type: cell-based; method in brief: as §1
T2 sequence (whole entry): T1 sequence (whole entry) with S467F, Q525A

Homo sapiens [7] = species: Homo sapiens; assay: Inhibition of LPA-induced TRPV2/LPAR1 mediated cell migration in human PC3M cells at 0.1 uM after 24 hrs by transwell migration assay; type: cell-based
PC-3M [8] = assay: Cytotoxicity against human PC3M cells assessed as reduction in cell viability up to 20 uM after 48 hrs by SRB assay; type: cell-based
Method in brief: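 PC-3M cells kept in RPMI 1640 with 10% FBS at 37 °C, 5% CO2.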

Sequence of Transient receptor potential cation channel subfamily V member 1 (Mus musculus), Q704Y3 [S513F] (Q704Y3 whole entry S513F): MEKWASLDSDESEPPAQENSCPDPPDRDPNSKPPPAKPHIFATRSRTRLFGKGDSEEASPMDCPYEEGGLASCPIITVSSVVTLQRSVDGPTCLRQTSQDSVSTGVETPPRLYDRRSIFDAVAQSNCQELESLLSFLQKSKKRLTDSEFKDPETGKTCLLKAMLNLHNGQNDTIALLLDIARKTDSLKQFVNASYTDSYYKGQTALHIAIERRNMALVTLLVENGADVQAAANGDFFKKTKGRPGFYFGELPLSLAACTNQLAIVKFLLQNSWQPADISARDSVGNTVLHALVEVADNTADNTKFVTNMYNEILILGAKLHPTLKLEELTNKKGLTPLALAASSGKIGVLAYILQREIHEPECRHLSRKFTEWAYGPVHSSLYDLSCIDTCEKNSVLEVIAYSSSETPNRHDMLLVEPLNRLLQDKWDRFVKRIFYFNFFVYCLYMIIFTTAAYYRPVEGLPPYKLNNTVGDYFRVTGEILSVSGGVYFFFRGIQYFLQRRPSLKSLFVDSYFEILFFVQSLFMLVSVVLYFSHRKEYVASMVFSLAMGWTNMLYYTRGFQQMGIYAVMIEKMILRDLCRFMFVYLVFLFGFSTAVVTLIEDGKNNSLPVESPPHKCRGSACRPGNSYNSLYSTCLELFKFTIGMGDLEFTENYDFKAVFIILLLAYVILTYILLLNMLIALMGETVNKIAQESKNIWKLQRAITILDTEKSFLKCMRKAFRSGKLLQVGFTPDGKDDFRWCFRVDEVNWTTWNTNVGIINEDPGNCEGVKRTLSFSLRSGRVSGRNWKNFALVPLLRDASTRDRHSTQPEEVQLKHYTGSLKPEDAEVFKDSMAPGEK
Sequence of Transient receptor potential cation channel subfamily V member 1 (Mus musculus) (Q704Y3 whole entry): as the sequence (Q704Y3 whole entry S513F) above, with F513S counted along it

inhibition [1]: inactive
inhibition [3]: inactive
inhibition [4]: inactive
inhibition [6]: inactive
Structure (SMILES): CCCN(C)c1cc(C(F)(F)F)nc(SCCC(=O)NCc2ccco2)n1
inhibition (Mus musculus): inactive
Activity (PC-3M [2]): inactive
inhibition (Homo sapiens [5]): Active
inhibition (Homo sapiens [7]): Active
Activity (PC-3M [8]): Non-Toxic
